According to ChEMBL document CHEMBL1687700, “Discovery of an Orally Efficacious Imidazo[5,1-f][1,2,4]triazine Dual Inhibitor of IGF-1R and IR” (ACS Med Chem Lett, 2010):
Calls of active or inactive are those of the source. The calls are words filed in the database; no cut-off is given here.

Experiments:
[1] = target: RAC-alpha serine/threonine-protein kinase (Homo sapiens) (UniProt P31749); assay: Inhibition of AKT phosphorylation in human GEO cells; format: cell-based
[2] = tested on: Mus musculus; assay: Increase in blood glucose level in CD-1 nu/nu mouse at 10 mg/kg, po after 24 hrs; format: functional, organism-based; design: dose 10 mg/kg
Procedure, shortened: (§1)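 Blood glucose measured in GEO xenograft mice after the last dose of a 14-day oral dosing study, over a time course to 24 h.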

[3] = tested on: Mus musculus; assay: Increase in blood glucose level in CD-1 nu/nu mouse at 10 mg/kg, po upto 8 hrs; format: functional, organism-based; design: dose 10 mg/kg; procedure, shortened: as §1
[4] = tested on: Mus musculus; assay: Inhibition of human IGF1R phosphorylation in human GEO cells xenografted in CD-1 nu/nu mouse assessed as sustained inhibition measured 24 hrs post last dose at 20 mg/kg, po qd administered for 14 days
[5] = Clearance in rhesus monkey at 5 mg/kg, iv administered as single dose; format: ADME, organism-based, Macaca mulatta; design: dose 5 mg/kg, route intravenous; conditions: in vivo
Procedure, shortened: (§2)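 Single 5 mg/kg iv dose used to derive clearance and Vss; median values reported per species (female rat, male rhesus monkey).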

[6] = tested on: Mus musculus; assay: Inhibition of human IGF1R phosphorylation in human GEO cells xenografted in CD-1 nu/nu mouse at 10 mg/kg, po bid administered for 14 days; format: functional; conditions: CD-1, GEO, 336 h
Procedure, shortened: (§3)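 GEO xenografts dosed orally for 14 days (qd or bid); tumors removed after last dose, up to 24 h, for pIGF-1R and pIR content relative to vehicle controls; means ± SE.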

[7] = tested on: Mus musculus; assay: Inhibition of human IGF1R phosphorylation in human GEO cells xenografted in CD-1 nu/nu mouse at 20 mg/kg, po administered once daily for 14 days; format: functional; conditions: CD-1, GEO, 336 h; procedure, shortened: as §3
[8] = Plasma concentration in human GEO cells xenografted CD-1 nu/nu mouse at 10 mg/kg, po administered as single dose in 40% Trappsol after 16 hrs; format: ADME, organism-based; design: dose 10 mg/kg, route oral
Procedure, shortened: (§4)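 GEO xenograft mice given a single 10 mg/kg oral dose; tumors and plasma sampled over time; tumor pIGF-1R and pIR content expressed as percentage of vehicle-treated controls alongside plasma drug level; means ± SD.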

[9] = Cmax in CD-1 mouse at 25 mg/kg, po administered as single dose; format: ADME, organism-based; design: dose 25 mg/kg, route oral; conditions: in vivo
[10] = tested on: Mus musculus; assay: Inhibition of human IGF1R phosphorylation in human GEO cells xenografted in CD-1 nu/nu mouse at 10 mg/kg, po administered as single dose in 40% Trappsol upto 8 hrs; format: functional; conditions: CD-1, GEO; procedure, shortened: as §4
[11] = Antitumor activity against human GEO cells xenografted in CD-1 nu/nu mouse assessed as tumor growth inhibition at 10 mg/kg, po bid administered for 14 days; format: functional; conditions: 336 h, read-out: TGI
Procedure, shortened: (§5)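 Nude mouse xenografts dosed orally (HCl salt in 40% w/v hydroxypropyl-β-cyclodextrin) once or twice daily for 14 days; tumor volume expressed as percentage of initial volume, mean ± SE; body weight monitored.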

[12] = Volume of distribution at steady state in rhesus monkey at 5 mg/kg, iv administered as single dose; format: ADME, organism-based, Macaca mulatta; design: dose 5 mg/kg, route intravenous; conditions: in vivo, read-out: Vdss; procedure, shortened: as §2
[13] = Plasma protein binding in mouse; format: ADME, cell-free; conditions: read-out: PPB (converted)
Procedure, shortened: (§6)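 Plasma protein binding determined by ultracentrifugation in mouse, rat and human plasma; percent bound reported.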

[14] = tested on: NIH3T3; assay: Antitumor activity against mouse NIH/3T3 cells xenografted in CD-1 nu/nu mouse assessed as tumor growth inhibition at 10 mg/kg, po bid administered for 14 days; format: functional; conditions: NIH3T3, 336 h
[15] = AUC in CD-1 mouse at 25 mg/kg, po administered as single dose; format: ADME, organism-based; design: dose 25 mg/kg, route oral; conditions: plasma
Procedure, shortened: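 Single oral dose of 25 mg/kg, given as the HCl salt in 40% w/v hydroxypropyl-β-cyclodextrin, to female mice. Plasma exposure is reported as AUC (ng h/mL), with median values given. CL and Vss come from a separate 5 mg/kg iv dose.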

[16] = tested on: Mus musculus; assay: Inhibition of human IGF1R phosphorylation in human GEO cells xenografted in CD-1 nu/nu mouse at 10 mg/kg, po administered as single dose in 40% Trappsol after 16 hrs; format: functional; conditions: CD-1, GEO; procedure, shortened: as §4
[17] = Antitumor activity against human GEO cells xenografted in CD-1 nu/nu mouse assessed as tumor growth inhibition at 5 mg/kg, po bid administered for 14 days; format: functional; conditions: 336 h, read-out: TGI; procedure, shortened: as §5
[18] = Oral bioavailability in rhesus monkey at 30 mg/kg administered as single dose; format: ADME, organism-based, Macaca mulatta; conditions: in vivo
Procedure, shortened: (§7)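 Rhesus monkey (male), single oral dose of the HCl salt in 40% w/v hydroxypropyl-β-cyclodextrin vehicle; median PK parameters reported; bioavailability referenced to a 5 mg/kg iv dose.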

[19] = Plasma protein binding in rat; format: ADME, cell-free; conditions: read-out: PPB (converted); procedure, shortened: as §6
[20] = Cmax in rhesus monkey at 30 mg/kg, po administered as single dose; format: ADME, organism-based, Macaca mulatta; design: dose 30 mg/kg, route oral; conditions: in vivo; procedure, shortened: as §7
[21] = tested on: Mus musculus; assay: Inhibition of IR phosphorylation in human GEO cells xenografted in CD-1 nu/nu mouse at 10 mg/kg, po administered as single dose in 40% Trappsol; format: functional; conditions: CD-1, GEO; procedure, shortened: as §4
[22] = tested on: Mus musculus; assay: Inhibition of human IGF1R phosphorylation in human GEO cells xenografted in CD-1 nu/nu mouse at 5 mg/kg, po bid administered for 14 days; format: functional; conditions: CD-1, GEO, 336 h; procedure, shortened: as §3
[23] = Oral bioavailability in CD-1 mouse at 25 mg/kg administered as single dose; format: ADME, organism-based; conditions: in vivo
[24] = AUC in rhesus monkey at 30 mg/kg, po administered as single dose; format: ADME, organism-based, Macaca mulatta; design: dose 30 mg/kg, route oral; conditions: plasma; procedure, shortened: as §7
[25] = Plasma concentration in human GEO cells xenografted CD-1 nu/nu mouse at 10 mg/kg, po administered as single dose in 40% Trappsol upto 8 hrs; format: ADME, organism-based; design: dose 10 mg/kg, route oral; procedure, shortened: as §4
[26] = tested on: Mus musculus; assay: Inhibition of IR phosphorylation in human GEO cells xenografted in CD-1 nu/nu mouse at 5 mg/kg, po bid administered for 14 days; format: functional; conditions: CD-1, GEO, 336 h; procedure, shortened: as §3
[27] = Plasma protein binding in human; format: ADME, cell-free; conditions: read-out: PPB (converted); procedure, shortened: as §6
[28] = Antitumor activity against human GEO cells xenografted in CD-1 nu/nu mouse assessed as tumor growth inhibition at 20 mg/kg, po administered once daily for 14 days; format: functional; conditions: 336 h, read-out: TGI; procedure, shortened: as §5
[29] = Clearance in CD-1 mouse at 5 mg/kg, iv administered as single dose; format: ADME, organism-based; design: dose 5 mg/kg, route intravenous; conditions: in vivo
[30] = Volume of distribution at steady state in CD-1 mouse at 5 mg/kg, iv administered as single dose; format: ADME, organism-based; design: dose 5 mg/kg, route intravenous; conditions: in vivo, read-out: Vdss
[31] = Cmax in CD-1 mouse plasma at 25 mg/kg, po administered as single dose; format: ADME, organism-based; design: dose 25 mg/kg, route oral
[32] = Permeability of the compound by PAMPA assay at pH 5.0; format: ADME; conditions: read-out: permeability
Procedure, shortened: (§8)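 Parallel artificial membrane permeability assay run at pH 5.0 and pH 7.4; permeability reported in nm/s.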

[33] = Permeability of the compound by PAMPA assay at pH 7.4; format: ADME; conditions: read-out: permeability; procedure, shortened: as §8
[34] = Oral bioavailability in CD-1 mouse at 25 mg/kg, po administered as single dose; format: ADME, organism-based; conditions: CD-1, mouse, in vivo

Chain of RAC-alpha serine/threonine-protein kinase (Homo sapiens) (P31749 whole entry): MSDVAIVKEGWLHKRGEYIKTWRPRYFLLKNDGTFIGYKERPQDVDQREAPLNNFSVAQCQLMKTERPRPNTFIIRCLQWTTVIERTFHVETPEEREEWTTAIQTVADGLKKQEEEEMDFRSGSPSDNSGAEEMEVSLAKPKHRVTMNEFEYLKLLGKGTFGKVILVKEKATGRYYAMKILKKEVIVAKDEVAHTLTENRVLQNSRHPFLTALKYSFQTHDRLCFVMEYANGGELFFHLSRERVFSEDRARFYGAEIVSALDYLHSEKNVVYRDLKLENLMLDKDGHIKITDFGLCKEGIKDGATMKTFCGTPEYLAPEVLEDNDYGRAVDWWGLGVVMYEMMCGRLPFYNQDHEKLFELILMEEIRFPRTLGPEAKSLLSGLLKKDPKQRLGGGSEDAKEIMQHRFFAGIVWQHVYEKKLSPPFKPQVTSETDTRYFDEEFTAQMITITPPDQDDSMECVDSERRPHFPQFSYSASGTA

## C[C@]1(O)C[C@@H](c2nc(-c3ccc4ccc(-c5ccccc5)nc4c3F)c3c(N)ncnn32)C1
[1]
  inhibition: Active
[2]
  Activity: inactive
[3]
  Activity: Active
[4]
  inhibition: Active

## C[C@]1(O)C[C@@H](c2nc(-c3ccc4ccc(-c5ccccc5)nc4c3F)c3c(N)ncnn32)C1.Cl
[5]
  clearance: 15 mL/min/kg
[6]
  inhibition in vivo at 10 mg/kg: > 70%
[7]
  inhibition in vivo at 20 mg/kg: > 70%
[8]
  concentration at 16 h: 0.38 µM
[9]
  Cmax: 35.2 µM
[10]
  inhibition in vivo at 10 mg/kg: > 70%
[11]
  inhibition in vivo at 10 mg/kg: 91%
[12]
  Vd: 0.55 L/kg
[13]
  fraction unbound: 0.015
[14]
  inhibition in vivo at 10 mg/kg: 100%
[15]
  AUC: 240 µg·h/mL
[16]
  inhibition in vivo at 10 mg/kg: 50%
[17]
  inhibition in vivo at 5 mg/kg: 31%
[18]
  bioavailability: 97%
[19]
  fraction unbound: 0.034
[20]
  Cmax: 10.8 µM
[21]
  inhibition in vivo at 10 mg/kg: 50%
[22]
  inhibition in vivo at 5 mg/kg: 40%
[23]
  bioavailability: 100%
[24]
  AUC: 31.4 µg·h/mL
[25]
  concentration at 8 h: > 4 µM
[26]
  inhibition in vivo at 5 mg/kg: 40%
[27]
  fraction unbound: 0.027
[28]
  inhibition in vivo at 20 mg/kg: 85%

## CN1CCN([C@H]2C[C@@H](c3nc(-c4ccc5ccc(-c6ccccc6)nc5c4F)c4c(N)ncnn43)C2)CC1
[29]
  clearance: 21 mL/min/kg
[30]
  Vd: 4.9 L/kg
[31]
  Cmax: 1.9 µM
[32]
  Papp: 14.5 ×10⁻⁶ cm/s
[33]
  Papp: 67.2 ×10⁻⁶ cm/s
[34]
  bioavailability: 27%
